Published values gathered from unrelated publications.
Compare with care: the assays were run in different laboratories.
PPARA: Peroxisome proliferator-activated receptor alpha (PPARA, Homo sapiens, UniProt Q07869)
ADRA1B: Alpha-1B adrenergic receptor (ADRA1B, Homo sapiens, UniProt P35368)
CASP1: Caspase-1 (CASP1, Homo sapiens, UniProt P29466)

SMILES | target | assay | setting | Ki
CC(=O)N[C@@H](CCCNC(=N)N)C(=O)NCCOCCOCC(=O)N[C@H](CC(=O)O)C(=O)N1CCC[C@H]1B(O)O | Prolyl endopeptidase (PREP, Homo sapiens, UniProt P48147) | enzyme activity, inhibitor, fluorescence |  | 23.9 nM
O=C(Nc1ccc(Oc2ncccn2)cc1C(=O)O)c1ccc(Cl)cc1Cl | PPARA | ligand displacement, TR-FRET |  | 4420 nM
O=C1c2ccccc2CCN1CCCCN1CCN(c2ccccn2)CC1 | ADRA1B | ligand displacement, radioligand |  | 1380 nM
CC[C@H](C)[C@H](NC(=O)[C@H](CCCNC(=N)N)NC(=O)[C@H](CCCNC(=N)N)NC(=O)[C@H](CC(C)C)NC(=O)CNC(=O)[C@H](CCC(N)=O)NC(=O)[C@H](C)NC(=O)[C@@H](NC(=O)[C@H](Cc1c[nH]c2ccccc12)NC(=O)[C@@H](NC(=O)[C@H](CCC(=O)O)NC(=O)[C@@H]1CCCN1C(=O)[C@H](CCCNC(=N)N)NC(C)=O)[C@@H](C)CC)[C@@H](C)CC)C(=O)NCC(=O)N[C@@H](CC(=O)O)C(=O)N[C@H](C(=O)N[C@@H](Cc1c[nH]c2ccccc12)C(=O)N[C@@H](CC(N)=O)C(=O)N[C@@H](C)C(=O)N[C@@H](Cc1ccc(O)cc1)C(=O)N[C@@H](Cc1ccc(O)cc1)C(=O)N[C@@H](C)C(=O)N[C@@H](CCCNC(=N)N)C(N)=O)[C@@H](C)O | Bcl-2-related protein A1 (Homo sapiens, UniProt Q16548) | ligand displacement, FP | pH 7.8 | 8 nM
O=C1c2ccccc2CCN1CCCCN1CCN(c2cccc(Cl)c2Cl)CC1 | ADRA1B | ligand displacement, radioligand |  | 649 nM
CC(=O)N[C@@H](CC(C)C)C(=O)N[C@@H](CC(C)C)C(=O)N[C@@H](CCCN=C(N)N)C(=O)N[C@H](C(=O)N[C@@H](CCCCN)C(=O)N[C@@H](CCCN=C(N)N)C(N)=O)C(C)C | Proprotein convertase subtilisin/kexin type 7 (Homo sapiens, UniProt Q16549) | enzyme activity, inhibitor |  | 2700 nM
O=S(=O)(Nc1ccc[nH]c1=S)c1cccs1 | Insulin-degrading enzyme (IDE, Homo sapiens, UniProt P14735) | enzyme activity, inhibitor, fluorescence |  | 77000 nM
CC1(COc2ccc(CC3SC(=O)NC3=O)cc2)CCCCC1 (stereo not shown) | PPARA | ligand displacement, TR-FRET |  | 141000 nM
O=C1c2ccccc2CCCN1CCCCN1CCN(c2ccccn2)CC1 | ADRA1B | ligand displacement, radioligand |  | 2540 nM
O=c1c(O)c(-c2ccc(O)c(O)c2)oc2cc(O)cc(O)c12 | CASP1 | enzyme activity, inhibitor, fluorescence |  | > 300000 nM
NCCCCC(c1ccccc1)(c1ccccc1)c1ccccc1 | Kinesin-like protein KIF11 (KIF11, Homo sapiens, UniProt P52732) | ATPase activity, inhibitor |  | 1670 nM
O=c1cc(-c2ccc(O)c(O)c2)oc2cc(O)cc(O)c12 | CASP1 | enzyme activity, inhibitor, fluorescence |  | 119000 nM
CCCC[C@H](NC(=O)[C@H](C)c1c(C)[nH]c2ccc(O)cc12)c1ncc(-c2cc3ccccc3nc2OC)[nH]1 | Histone deacetylase 3 (HDAC3, Homo sapiens, UniProt O15379) | enzyme activity, inhibitor |  | 60 nM
